The record followed here is ChEMBL document CHEMBL4325827, “Bifidenone: Structure-Activity Relationship and Advanced Preclinical Candidate” (J Med Chem, 2018).

The nature of data set [1]: Drug uptake in tumor of human NCI-H460 cells xenografted in Crl:NU(NCr)-Foxn1 nu mouse at 40 mg/kg, ip measured at 3 hrs post injection by LC-MS analysis. Type of data set: ADME, organism-based, Neoplasm. The conditions noted are these: in vivo. The essentials:
(§1)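 Male Nu/Nu mice, some bearing NCI-H460 or LOX-IMVI xenografts, given a single ip dose at 3 mL/kg. Organic vehicle components were dissolved first, with the aqueous part added gradually. Mice were euthanized at 1 h or 3 h. Cardiac blood was taken into NaEDTA/NaF plasma separator tubes. Quantification used loratadine internal standard against a spiked blank-plasma curve. Tumours were run as duplicate ~200 mg samples homogenized in 3% SDS and extracted twice with ethyl acetate, assuming 1 g tissue = 1 mL.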

A further data set concerns NCI-H69. As to the kind of experiment: Antitumor activity against human NCI-H69 cells xenografted in Crl:NU(NCr)-Foxn1 nu mouse assessed as tumor growth inhibition at 70 mg/kg, ip dosed on day 1 followed by 4 days rest and subsequently dosed at 70 mg/kg, ip qd administered for 3 consecutive days followed by 2 days of rest for 2 cycles relative to control. Type of data set: functional. The conditions noted are these: read-out: TGI. An outline of the steps:
(§2)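 Female athymic nude mice bearing subcutaneous xenografts, started from cultured cells (NCI-H460, Calu-6, NCI-H69, LOX-IMVI) or from serially passaged tumour fragments (NCI-H522). Mice were grouped into vehicle and treatment arms at tumour volumes of about 75-200 mm3. Dosing was ip at 5-10 mL/kg in 22% ethanol, 38% PEG400, 40% 20 mM Na citrate pH 5.0. Caliper volumes were taken as (length × width2)/2. Treated and control delta weights were median tumour weight minus staging-day median.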
A general note: A xenograft is tissue or cells of one species grown in another, often human tumour cells in immunodeficient mice.

The subject of data set [2] is Calu-6. Briefly: Antitumor activity against human Calu6 cells xenografted in Crl:NU(NCr)-Foxn1 nu mouse assessed as tumor growth inhibition at 50 mg/kg, ip qd administered for 3 consecutive days followed by 2 days of rest for 4 cycles relative to control. Type of data set: functional. The conditions noted are these: Calu-6, ip, 48 h, read-out: TGI. An outline of the steps: as §2

The subject of data set [3] is LOX IMVI. As to the kind of experiment: Antitumor activity against human LOXIMVI cells xenografted in Crl:NU(NCr)-Foxn1 nu mouse assessed as tumor growth inhibition at 30 mg/kg, ip qd for 7 consecutive days relative to control. Type of data set: functional. The conditions noted are these: read-out: TGI. The essentials: as §2
Data set [4] concerns LOX IMVI. Briefly: Antitumor activity against human LOXIMVI cells xenografted in Crl:NU(NCr)-Foxn1 nu mouse assessed as tumor growth inhibition at 30 mg/kg, ip qd relative to control. The conditions noted are these: read-out: TGI.
Data set [5] can be described thus: Toxicity in Crl:NU(NCr)-Foxn1 nu mouse xenografted with human […] cells assessed as maximum body weight loss at 50 mg/kg, ip qd administered for 3 consecutive days followed by 2 days of rest for 3 cycles measured after 7 days post dose relative to control. Type of data set: organism-based. The conditions noted are these: in vivo, 168 h. An outline of the steps: as §2

Data set [6] in a line: Toxicity in Crl:NU(NCr)-Foxn1 nu mouse xenografted with human LOX-IMVI cells assessed as maximum body weight loss at 30 mg/kg, ip qd administered for 7 consecutive days measured after 5 days post dose relative to control. It counts as organism-based. The conditions noted are these: in vivo, 120 h. An outline of the steps:
as §2

The nature of data set [7]: Toxicity in Crl:NU(NCr)-Foxn1 nu mouse xenografted with human Calu6 cells assessed as mortality at 60 mg/kg, ip qd administered for 3 consecutive days followed by 2 days of rest for 4 cycles. The conditions noted are these: in vivo, 48 h. It counts as organism-based. The essentials: (§3)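 Female athymic nude mice bearing subcutaneous xenografts started from cultured human tumor cells. Mice were split into vehicle and treatment groups once tumors reached about 75-200 mm3. Dosing was ip at 5-10 mL/kg in 22% ethanol, 38% PEG400, 40% 20 mM Na citrate pH 5.0. Deaths per group were recorded alongside maximum mean bodyweight loss.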

Another data set relates to NCI-H460. Briefly: Antiproliferative activity against human NCI-H460 cells after 72 hrs by CellTiter 96 aqueous nonradioactive cell proliferation assay. It counts as functional, cell-based. The conditions noted are these: NCI-H460, 72 h. An outline of the steps: (§4)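 Antiproliferation in cultured tumour cells, at least 3 replicate wells per concentration per experiment. NCI-H460 came from ATCC. M14, NCI/ADR-RES, OVCAR-4, HCT-15, ACHN and SF-295 came from the National Cancer Institute. IC50 reported from single experiments where no SD is given.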

A further data set relates to NCI/ADR-RES. As to the kind of experiment: Antiproliferative activity against taxane-resistant human NCI/ADR-RES cells after 72 hrs by CellTiter 96 aqueous nonradioactive cell proliferation assay. It counts as functional, cell-based. An outline of the steps: as §4
Data set [8] can be described thus: Toxicity in Crl:NU(NCr)-Foxn1 nu mouse xenografted with human […] cells assessed as mortality at 60 mg/kg, ip qd administered for 3 consecutive days followed by 2 days of rest for 3 cycles. The conditions noted are these: in vivo, 48 h. Type of data set: organism-based. An outline of the steps: (§5)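 Female athymic nude mice bearing subcutaneous NCI-H522 xenografts started from tumor fragments kept by continuous in vivo passage. Mice were grouped once tumors reached about 75-200 mm3. Dosing was ip at 5-10 mL/kg in 22% ethanol, 38% PEG400, 40% 20 mM Na citrate pH 5.0. Deaths per group were recorded with maximum mean bodyweight loss.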

The subject of the next data set is ACHN. As to the kind of experiment: Potency index, ratio of paclitaxel IC50 to compound IC50 for taxane-resistant human ACHN cells after 72 hrs by CellTiter 96 aqueous nonradioactive cell proliferation assay. It counts as functional.
The next data set relates to SF-295. As to the kind of experiment: Antiproliferative activity against taxane-resistant human SF295 cells after 72 hrs by CellTiter 96 aqueous nonradioactive cell proliferation assay. The conditions noted are these: SF-295, 72 h. It counts as functional, cell-based. The essentials:
as §4

Data set [9] can be described thus: Toxicity in Crl:NU(NCr)-Foxn1 nu mouse xenografted with human NCI-H460 cells assessed as mortality at 60 mg/kg, ip qd administered for 3 consecutive days followed by 2 days of rest for 3 cycles. Type of data set: organism-based. The conditions noted are these: in vivo, 48 h. An outline of the steps:
as §3

Data set [10] concerns Calu-6. Briefly: Antitumor activity against human Calu6 cells xenografted in Crl:NU(NCr)-Foxn1 nu mouse assessed as tumor growth inhibition at 60 mg/kg, ip qd administered for 3 consecutive days followed by 2 days of rest for 4 cycles relative to control. It counts as functional. The conditions noted are these: Calu-6, ip, 48 h, read-out: TGI. An outline of the steps: as §2

Data set [11] can be described thus: Plasma concentration in Crl:NU(NCr)-Foxn1 nu mouse xenografted with human NCI-H460 cells at 40 mg/kg, ip injected via vehicle solution measured at 1 hr post injection by LC-MS analysis. It counts as ADME, organism-based. The conditions noted are these: in vivo. The essentials:
as §1

The test system of the next data set is NCI-H522. Briefly: Antitumor activity against human NCI-H522 cells xenografted in Crl:NU(NCr)-Foxn1 nu mouse assessed as tumor growth inhibition at 40 mg/kg, ip qd administered for 3 consecutive days followed by 2 days of rest for 3 cycles relative to control. Type of data set: functional. The conditions noted are these: 48 h, read-out: TGI. An outline of the steps:
as §2

Data set [12] can be described thus: Toxicity in Crl:NU(NCr)-Foxn1 nu mouse xenografted with human […] cells assessed as mortality at 50 mg/kg, ip qd administered for 3 consecutive days followed by 2 days of rest for 3 cycles. It counts as organism-based. The conditions noted are these: in vivo, 48 h. An outline of the steps:
as §5

Data set [13] in a line: Toxicity in Crl:NU(NCr)-Foxn1 nu mouse xenografted with human NCI-H460 cells assessed as maximum body weight loss at 40 mg/kg, ip qd administered for 3 consecutive days followed by 2 days of rest for 3 cycles measured after 7 days post dose relative to control. It counts as organism-based. The conditions noted are these: in vivo, 168 h. The essentials: as §2
A short description of data set [14]: Toxicity in Crl:NU(NCr)-Foxn1 nu mouse xenografted with human NCI-H69 cells assessed as maximum body weight loss at 70 mg/kg, ip dosed on day 1 followed by 4 days rest and subsequently dosed at 70 mg/kg, ip qd administered for 3 consecutive days followed by 2 days of rest for 2 cycles measured after 3 days post dose relative to control. It counts as organism-based. The conditions noted are these: in vivo, 72 h. An outline of the steps: as §2

Each structure is given as a SMILES string.

Broadly, the IC50 is the concentration that gives 50% inhibition. For `C=CC[C@H]1C[C@]2([C@H](C)Cc3cc(O)c(OC)cc3F)OCOC2=CC1=O`, the Drug uptake result in [1] and in data set [11] was “Active” throughout. Further, in the data set on NCI-H69, the inhibition in vivo at 70 mg/kg worked out at 84%. Further, the inhibition in vivo at 50 mg/kg in the data set on Calu-6 [2] came out at 76%. The inhibition in vivo at 30 mg/kg in the data set on LOX IMVI [3] and in the data set with LOX IMVI [4] was 63% each time. Also, the Activity was 8% in data set [5]; 9% in data set [6]; “Non-Toxic” in data set [7]; “Non-Toxic” in data set [8]; “Non-Toxic” in data set [9]; “Non-Toxic” in data set [12]. The results for the Activity in data set [13] and in [14] were 7% and 9%, respectively. The results for the IC50 in the data set on NCI-H460, in the data set on NCI/ADR-RES and with SF-295 were 15 nM, 9 nM and 9.6 nM, respectively. For the same molecule, in the data set with ACHN, the “Ratio IC50” value is 7. The inhibition in vivo at 60 mg/kg in the data set with Calu-6 [10] came to 63%. The inhibition in vivo at 40 mg/kg with NCI-H522 is 54%.
